Measurements reported in ChEMBL document CHEMBL3797175, “Discovery of 6-(difluoro(6-(4-fluorophenyl)-[1,2,4]triazolo[4,3-b][1,2,4]triazin-3-yl)methyl)quinoline as a highly potent and selective c-Met inhibitor” (Eur J Med Chem, 2016).
Calls of active or inactive are those of the source. The rule behind the calls is not given here.

Experiments:
[1] = Half life in Sprague-Dawley rat at 2 mg/kg, iv administered as single dose; assay type: ADME, organism-based; details: in vivo
Summary of the method: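 Male Sprague Dawley rats (n=3), single dose. iv 2 mg/kg in 1% DMA/9% Cremophor/90% saline. po 10 mg/kg in 0.5% CMC-Na. Where iv was 10 mg/kg: 10% DMSO/10% Tween 80/80% (40% PEG40); po in that case in 10% DMSO/5% Tween 80/85% saline.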

[2] = Selectivity ratio of IC50 for human AGS cells to IC50 for human EBC1 cells; assay type: ADME, cell-based
Summary of the method: (§1)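 Both IC50s in each ratio come from one proliferation assay. Cells were seeded and exposed the next day to a range of concentrations for 72 h, then read by SRB or MTT. IC50s were fitted by four-parameter concentration–response, with each concentration at least in triplicate and at least 2 experiments. BaF3/TPR-Met is murine pre-B BaF3 transfected with TPR-MET and puromycin-selected.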

[3] = molecular target: Vascular endothelial growth factor receptor 2 (Homo sapiens) (UniProt P35968); assay: Inhibition of recombinant KDR (unknown origin) using poly (Glu, Tyr) 4:1 as substrate at 1000 nM incubated for 60 mins by ELISA relative to control
Vascular endothelial growth factor receptor 2 (Homo sapiens), sequence (P35968 whole entry): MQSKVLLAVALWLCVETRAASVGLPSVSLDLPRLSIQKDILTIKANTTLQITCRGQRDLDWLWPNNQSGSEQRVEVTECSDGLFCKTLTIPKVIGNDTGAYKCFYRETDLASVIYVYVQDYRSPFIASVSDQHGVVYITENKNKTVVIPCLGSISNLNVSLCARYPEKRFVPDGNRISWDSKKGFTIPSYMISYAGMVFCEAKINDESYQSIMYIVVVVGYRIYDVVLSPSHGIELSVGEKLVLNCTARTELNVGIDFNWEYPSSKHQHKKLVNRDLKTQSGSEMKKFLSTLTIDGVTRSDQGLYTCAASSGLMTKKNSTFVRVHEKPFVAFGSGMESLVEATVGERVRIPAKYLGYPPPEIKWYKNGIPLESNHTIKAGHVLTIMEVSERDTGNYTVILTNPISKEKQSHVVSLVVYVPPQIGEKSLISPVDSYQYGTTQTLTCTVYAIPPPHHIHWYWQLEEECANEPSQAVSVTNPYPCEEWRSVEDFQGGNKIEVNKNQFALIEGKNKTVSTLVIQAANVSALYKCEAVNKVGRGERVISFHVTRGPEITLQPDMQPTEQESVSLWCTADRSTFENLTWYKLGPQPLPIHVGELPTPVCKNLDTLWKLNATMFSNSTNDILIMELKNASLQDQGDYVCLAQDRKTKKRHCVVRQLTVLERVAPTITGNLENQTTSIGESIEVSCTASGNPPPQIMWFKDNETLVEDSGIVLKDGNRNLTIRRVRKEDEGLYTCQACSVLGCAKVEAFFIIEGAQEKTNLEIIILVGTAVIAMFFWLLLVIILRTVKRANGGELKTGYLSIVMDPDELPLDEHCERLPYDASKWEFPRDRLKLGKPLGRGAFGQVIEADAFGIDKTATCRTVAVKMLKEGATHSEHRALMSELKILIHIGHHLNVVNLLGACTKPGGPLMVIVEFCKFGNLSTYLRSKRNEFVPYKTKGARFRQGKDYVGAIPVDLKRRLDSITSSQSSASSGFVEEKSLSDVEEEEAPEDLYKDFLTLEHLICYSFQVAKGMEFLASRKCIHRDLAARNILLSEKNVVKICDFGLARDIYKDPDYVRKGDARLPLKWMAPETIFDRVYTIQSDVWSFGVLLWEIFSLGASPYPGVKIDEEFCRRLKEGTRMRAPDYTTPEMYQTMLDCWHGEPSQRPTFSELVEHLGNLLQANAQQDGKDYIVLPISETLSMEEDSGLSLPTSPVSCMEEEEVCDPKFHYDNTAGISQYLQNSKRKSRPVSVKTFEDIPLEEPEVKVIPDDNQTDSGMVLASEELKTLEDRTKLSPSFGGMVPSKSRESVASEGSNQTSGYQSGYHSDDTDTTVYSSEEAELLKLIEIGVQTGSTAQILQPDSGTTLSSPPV
Summary of the method: (§2)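 Recombinant tyrosine kinases assayed on wells precoated with poly(Glu,Tyr)4:1 (20 µg/mL). ATP 10 µmol/L in HEPES pH 7.4 buffer with MgCl2, MnCl2, Na3VO4 and DTT; compound in 1% DMSO, 1% DMSO as control. Reaction 60 min at 37 °C. Phosphotyrosine detected with PY99 and HRP anti-mouse, o-phenylenediamine, A490. Inhibition % relative to control; two experiments.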

[4] = molecular target: Mast/stem cell growth factor receptor Kit (Homo sapiens) (UniProt P10721); assay: Inhibition of recombinant c-Kit (unknown origin) using poly (Glu, Tyr) 4:1 as substrate at 1000 nM incubated for 60 mins by ELISA relative to control; summary of the method: as §2
Mast/stem cell growth factor receptor Kit (Homo sapiens), sequence (P10721 whole entry): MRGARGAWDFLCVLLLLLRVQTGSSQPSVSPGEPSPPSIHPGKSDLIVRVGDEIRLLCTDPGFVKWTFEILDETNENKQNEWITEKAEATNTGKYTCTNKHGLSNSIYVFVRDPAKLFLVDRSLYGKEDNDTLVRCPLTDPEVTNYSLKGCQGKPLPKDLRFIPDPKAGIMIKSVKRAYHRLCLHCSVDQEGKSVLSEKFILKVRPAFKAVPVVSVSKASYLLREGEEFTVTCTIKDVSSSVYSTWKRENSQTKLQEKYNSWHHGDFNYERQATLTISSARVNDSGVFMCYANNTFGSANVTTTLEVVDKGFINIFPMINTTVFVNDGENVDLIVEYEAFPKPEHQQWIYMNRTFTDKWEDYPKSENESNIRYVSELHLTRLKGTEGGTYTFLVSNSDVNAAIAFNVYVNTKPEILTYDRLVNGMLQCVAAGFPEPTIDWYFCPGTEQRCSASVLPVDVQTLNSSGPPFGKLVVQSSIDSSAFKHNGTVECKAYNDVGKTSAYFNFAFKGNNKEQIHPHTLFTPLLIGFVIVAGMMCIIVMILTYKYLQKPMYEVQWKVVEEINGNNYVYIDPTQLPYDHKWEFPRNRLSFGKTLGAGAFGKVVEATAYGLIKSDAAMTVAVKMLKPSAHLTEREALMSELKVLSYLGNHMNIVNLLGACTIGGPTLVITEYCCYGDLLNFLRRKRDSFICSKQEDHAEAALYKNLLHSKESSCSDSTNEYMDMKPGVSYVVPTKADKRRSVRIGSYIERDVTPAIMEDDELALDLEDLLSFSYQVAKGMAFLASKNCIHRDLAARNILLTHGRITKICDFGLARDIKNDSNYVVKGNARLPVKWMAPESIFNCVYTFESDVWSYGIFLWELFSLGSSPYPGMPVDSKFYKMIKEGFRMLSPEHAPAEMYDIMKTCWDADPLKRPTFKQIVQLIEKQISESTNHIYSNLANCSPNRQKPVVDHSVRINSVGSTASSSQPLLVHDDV

[5] = molecular target: T1, Hepatocyte growth factor receptor (Homo sapiens, UniProt P08581); assay: Inhibition of c-Met in HGF stimulated human U87MG cells assessed as reduction in AKT phosphorylation at Serine 473 at 10 nM after 1 hr by Western blot analysis; assay type: cell-based; details: U-87MG ATCC
T1 sequence (P08581 whole entry): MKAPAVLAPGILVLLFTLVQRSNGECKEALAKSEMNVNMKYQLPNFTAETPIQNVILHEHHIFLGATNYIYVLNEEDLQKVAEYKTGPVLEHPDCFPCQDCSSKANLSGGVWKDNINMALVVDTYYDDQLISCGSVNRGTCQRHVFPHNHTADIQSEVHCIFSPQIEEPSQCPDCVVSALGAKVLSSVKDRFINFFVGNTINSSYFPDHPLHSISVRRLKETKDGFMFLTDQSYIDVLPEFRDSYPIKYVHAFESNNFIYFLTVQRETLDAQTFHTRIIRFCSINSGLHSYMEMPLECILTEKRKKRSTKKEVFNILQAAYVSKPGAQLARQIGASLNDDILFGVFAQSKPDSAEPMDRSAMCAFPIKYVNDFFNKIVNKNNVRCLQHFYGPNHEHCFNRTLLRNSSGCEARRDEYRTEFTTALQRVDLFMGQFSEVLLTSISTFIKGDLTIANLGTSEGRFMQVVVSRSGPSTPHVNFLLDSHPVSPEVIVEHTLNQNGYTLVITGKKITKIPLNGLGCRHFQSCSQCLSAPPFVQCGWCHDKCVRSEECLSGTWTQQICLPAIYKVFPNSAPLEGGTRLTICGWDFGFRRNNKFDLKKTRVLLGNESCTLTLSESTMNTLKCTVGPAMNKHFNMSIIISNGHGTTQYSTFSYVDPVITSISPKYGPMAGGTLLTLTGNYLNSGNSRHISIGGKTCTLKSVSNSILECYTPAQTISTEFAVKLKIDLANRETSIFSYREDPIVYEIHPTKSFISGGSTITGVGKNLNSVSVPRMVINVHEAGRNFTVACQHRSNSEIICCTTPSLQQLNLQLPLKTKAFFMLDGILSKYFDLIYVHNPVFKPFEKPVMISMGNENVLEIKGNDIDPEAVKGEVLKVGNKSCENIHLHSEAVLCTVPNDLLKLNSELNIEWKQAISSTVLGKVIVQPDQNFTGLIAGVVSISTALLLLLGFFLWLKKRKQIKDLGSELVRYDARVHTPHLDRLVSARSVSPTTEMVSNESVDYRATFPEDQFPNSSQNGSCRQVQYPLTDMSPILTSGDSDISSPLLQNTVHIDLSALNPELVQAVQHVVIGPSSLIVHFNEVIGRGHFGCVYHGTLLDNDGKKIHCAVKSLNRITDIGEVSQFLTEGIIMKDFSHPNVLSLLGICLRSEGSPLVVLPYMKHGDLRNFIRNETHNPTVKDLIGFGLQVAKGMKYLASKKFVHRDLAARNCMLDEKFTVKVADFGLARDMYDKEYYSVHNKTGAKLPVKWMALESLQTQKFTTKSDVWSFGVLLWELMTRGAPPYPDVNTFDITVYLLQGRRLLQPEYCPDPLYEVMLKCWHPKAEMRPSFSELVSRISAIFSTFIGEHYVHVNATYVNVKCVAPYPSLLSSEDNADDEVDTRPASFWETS
Summary of the method: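 U87MG cells serum-starved 24 h, treated 1 h at 37 °C, then stimulated with HGF 100 ng/mL for 15 min. Lysed in SDS buffer, run on 10% SDS-PAGE and immunoblotted for phospho-ERK1/2 and phospho-AKT; ECL detection.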

[6] = molecular target: T1, Hepatocyte growth factor receptor; assay: Inhibition of c-Met in human MKN45 cells assessed as reduction in ERK phosphorylation at Tyrosine 204 at 10 nM after 1 hr by Western blot analysis; assay type: cell-based; details: MKN-45
Summary of the method: (§3)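 EBC-1 or MKN45 cells treated with compound 1 h at 37 °C without HGF, then lysed in 1× SDS sample buffer. Lysates run on 10% SDS-PAGE and transferred to nitrocellulose. Probed with antibodies to c-Met, phospho-c-Met, phospho-ERK1/2, phospho-AKT, AKT and GAPDH, then HRP secondary. ECL detection.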

[7] = molecular target: T1, Hepatocyte growth factor receptor; assay: Inhibition of c-Met phosphorylation at Tyrosine 1235 in human MKN45 cells at 10 nM after 1 hr by Western blot analysis; assay type: cell-based; details: MKN-45; summary of the method: as §3
[8] = Antiproliferative activity against human NCI-HCC827 cells after 72 hrs by SRB or MTT assay; assay type: functional, cell-based; details: HCC827, 72 h
Summary of the method: (§4)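 Cells seeded, exposed next day to a range of concentrations for 72 h. Growth read by sulforhodamine B or MTT. IC50 from four-parameter concentration-response fit. Each concentration tested at least in triplicate, with at least 2 experiments.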

[9] = Antiproliferative activity against human Calu3 cells after 72 hrs by SRB or MTT assay; assay type: functional, cell-based; details: Calu-3, 72 h; summary of the method: as §4
[10] = molecular target: T1, Hepatocyte growth factor receptor; assay: Inhibition of c-Met in human NCI-H441 cells assessed as inhibition of HGF-induced cell migration after 24 hrs by crystal violet staining based microscopic analysis
Summary of the method: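 NCI-H441 cells, 1.5×10^5 in serum-free medium, placed in upper Transwell chamber (8 µm pores; Matrigel-coated for invasion). Lower chamber serum-free medium ± HGF 100 ng/mL, with compound. After 24 h at 37 °C, non-migrated cells removed. Traversed cells stained with 0.1% crystal violet 15 min and imaged in 5 fields per filter. Three independent experiments.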

[11] = Antitumor activity against human EBC1 cells xenografted in athymic nude mouse assessed as tumor growth inhibition at 6.25 mg/kg, po bid for 21 days measured twice a week during compound dosing relative to control; assay type: functional; details: EBC-1, po, 504 h, read-out: TGI
Summary of the method: (§5)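 Nude mice bearing s.c. tumours. Cells were first grown s.c. to 700–800 mm³, then 1.5 mm³ fragments were transplanted s.c. into the right flank. Mice were randomised at 100–200 mm³ (n=6 treated, n=12 vehicle) and dosed orally twice daily for 21 days. Caliper measurement twice weekly; TV = length×width²/2. TGI taken on the final day versus vehicle; Student's t test.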

[12] = Antitumor activity against human MKN45 cells xenografted in athymic nude mouse assessed as tumor growth inhibition at 12.5 mg/kg, po bid for 21 days measured twice a week during compound dosing relative to control; assay type: functional; details: MKN-45, po, 504 h, read-out: TGI; summary of the method: as §5
[13] = Selectivity ratio of IC50 for human U87MG cells to IC50 for human EBC1 cells; assay type: ADME, cell-based; details: u-87mg atcc
[14] = Selectivity ratio of IC50 for human Bel7404 cells to IC50 for human MKN45 cells; assay type: ADME, cell-based; summary of the method: as §1
[15] = Selectivity ratio of IC50 for human NCI-H292 cells to IC50 for mouse BAF3 cells expressing TPR-MET; assay type: ADME, cell-based; summary of the method: as §1
[16] = Selectivity ratio of IC50 for human NCI-H3122 cells to IC50 for human EBC1 cells; assay type: ADME, cell-based; summary of the method: as §1
[17] = Selectivity ratio of IC50 for human NCI-H3122 cells to IC50 for mouse BAF3 cells expressing TPR-MET; assay type: ADME, cell-based; summary of the method: as §1
[18] = Selectivity ratio of IC50 for human Calu3 cells to IC50 for human EBC1 cells; assay type: ADME, cell-based; details: calu-3; summary of the method: as §1
[19] = Selectivity ratio of IC50 for human Calu3 cells to IC50 for mouse BAF3 cells expressing TPR-MET; assay type: ADME, cell-based; summary of the method: as §1
[20] = Selectivity ratio of IC50 for human SGC7901 cells to IC50 for human EBC1 cells; assay type: ADME, cell-based; details: sgc-7901
Summary of the method: (§6)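 Each cell line was seeded in 96-well plates, then exposed the next day to a range of compound concentrations for 72 h. Growth was read by SRB or MTT assay, and IC50 was fitted by a four-parameter concentration-response curve. Each concentration was run at least in triplicate, in at least 2 experiments. BaF3/TPR-Met are murine pre-B BaF3 cells transfected with TPR-MET cDNA and selected in puromycin.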

[21] = Selectivity ratio of IC50 for human SGC7901 cells to IC50 for human MKN45 cells; assay type: ADME, cell-based; details: sgc-7901; summary of the method: as §6
[22] = Selectivity ratio of IC50 for human SGC7901 cells to IC50 for mouse BAF3 cells expressing TPR-MET; assay type: ADME, cell-based; summary of the method: as §6
[23] = molecular target: Tyrosine-protein kinase receptor UFO (Homo sapiens) (UniProt P30530); details: 1000 nM
Tyrosine-protein kinase receptor UFO (Homo sapiens), sequence (P30530 whole entry): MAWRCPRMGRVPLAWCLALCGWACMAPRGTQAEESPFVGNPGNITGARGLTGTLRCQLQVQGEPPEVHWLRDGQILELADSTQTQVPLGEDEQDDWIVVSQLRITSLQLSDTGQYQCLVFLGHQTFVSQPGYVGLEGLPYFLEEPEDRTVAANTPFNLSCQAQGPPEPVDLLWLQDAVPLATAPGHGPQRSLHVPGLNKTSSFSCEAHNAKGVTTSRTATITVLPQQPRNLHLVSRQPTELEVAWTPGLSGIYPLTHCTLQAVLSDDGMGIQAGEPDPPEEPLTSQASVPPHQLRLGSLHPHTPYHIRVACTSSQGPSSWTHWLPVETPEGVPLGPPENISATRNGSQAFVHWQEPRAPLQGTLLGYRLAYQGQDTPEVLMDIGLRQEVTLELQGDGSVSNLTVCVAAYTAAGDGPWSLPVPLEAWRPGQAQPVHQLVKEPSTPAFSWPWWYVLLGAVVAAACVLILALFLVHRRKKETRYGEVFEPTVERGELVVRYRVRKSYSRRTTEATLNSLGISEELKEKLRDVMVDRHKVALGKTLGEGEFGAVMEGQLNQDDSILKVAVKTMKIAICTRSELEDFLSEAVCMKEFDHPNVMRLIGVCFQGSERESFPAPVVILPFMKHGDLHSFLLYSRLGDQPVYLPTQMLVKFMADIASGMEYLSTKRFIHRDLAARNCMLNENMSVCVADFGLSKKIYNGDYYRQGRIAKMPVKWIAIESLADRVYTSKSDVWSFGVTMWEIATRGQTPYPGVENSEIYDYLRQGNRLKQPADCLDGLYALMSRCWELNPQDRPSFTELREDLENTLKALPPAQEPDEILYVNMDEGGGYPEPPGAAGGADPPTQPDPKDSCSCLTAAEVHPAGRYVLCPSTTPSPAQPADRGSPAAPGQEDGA

SMILES: Fc1ccc(-c2cnc3nnc(C(F)(F)c4ccc5ncccc5c4)n3n2)cc1
- half-life [1]: 1.23 h
- Ratio IC50 [2]: 10000
- inhibition [3]: 15.3%
- inhibition [4]: 32.1%
- inhibition [5]: Active
- inhibition [6]: Active
- inhibition [7]: Active
- IC50 [8]: > 10 µM
- IC50 [9]: > 10 µM
- inhibition [10]: Dose-dependent effect
- inhibition in vivo at 6.25 mg/kg [11]: 56.9%
- inhibition in vivo at 12.5 mg/kg [12]: 80.1%
- Ratio IC50 [13]: 10000
- Ratio IC50 [14]: 10000
- Ratio IC50 [15]: 10000
- Ratio IC50 [16]: 10000
- Ratio IC50 [17]: 10000
- Ratio IC50 [18]: > 10000
- Ratio IC50 [19]: > 10000
- Ratio IC50 [20]: > 10000
- Ratio IC50 [21]: > 10000
- Ratio IC50 [22]: > 10000
- inhibition [23]: 36%
